The values below come from ChEMBL document CHEMBL1142125, “Bioactive lignans from Peperomia duclouxii” (J Nat Prod, 2007).

The subject of one test is WI-38 VA13. Briefly: Growth inhibition of human VA13 cells. The format is functional, cell-based. The gist of the method:
(§1)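 Growth inhibition assays. WI-38 cells were kept in Eagle's MEM and VA-13 cells in RITC 80-7, both with 10% (v/v) FBS and 80 µg/mL kanamycin. HepG2 cells were kept in D-MEM with 10% (v/v) FBS and 80 µg/mL kanamycin. IC50 is the concentration giving 50% growth inhibition.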

In the next test the test system is WI-38. Briefly: Growth inhibition of human WI38 cells. The format is functional, cell-based. The method, boiled down: as §1
The next test has as its system HepG2. The test can be described thus: Growth inhibition of human HepG2 cells. The format is functional, cell-based. The gist of the method:
as §1

Test [1] concerns A549. The test can be described thus: Inhibition of TNF-alpha-induced ICAM1 in human A549 cells. The format is functional, cell-based. The method, boiled down:
(§2)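 ICAM-1 induction assay. Human A549 cells were grown in RPMI 1640 with heat-inactivated 10% FBS, penicillin G and streptomycin. Cells were stimulated with recombinant IL-1α or TNF-α. Cell-surface ICAM-1 was detected with mouse anti-human ICAM-1 antibody C167 plus a peroxidase-conjugated goat anti-mouse IgG, and an IC50 was derived.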

Test [2] deals with A549. Briefly: Inhibition of IL-1-alpha-induced ICAM1 in human A549 cells. The format is functional, cell-based. The gist of the method: as §2
Test [3] concerns A549. Briefly: Cytotoxicity against human A549 cells by MTT assay. The format is cell-based. The method, boiled down: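 Cell viability was measured by MTT assay in human A549 cells grown in RPMI 1640 with heat-inactivated 10% FBS, penicillin G and streptomycin. This was done alongside the IL-1α/TNF-α-stimulated ICAM-1 induction assay, and an IC50 was derived.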
Test [4] is described as follows: Effect on calcein accumulation in human multidrug-resistant 2780AD cells at 25 ug/mL relative to control. The format is functional, A2780 ADR. The method, boiled down: (§3)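 Calcein accumulation assay. Multidrug-resistant human ovarian cancer 2780AD (AD10) cells were grown in RPMI-1640 with 10% (v/v) FBS and 80 µg/mL kanamycin. Calcein formed from calcein AM by endogenous esterase served as the efflux probe. Cells were tested at 0.25, 2.5 and 25 µg/mL. Read-out was fluorescence per well, as the mean of triplicates, expressed relative to the untreated control or to the verapamil positive control.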

The nature of test [5]: Effect on calcein accumulation in human multidrug-resistant 2780AD cells at 0.25 ug/mL relative to control. The format is functional, A2780 ADR. The method, boiled down: as §3
Test [6] can be described thus: Effect on calcein accumulation in human multidrug-resistant 2780AD cells at 2.5 ug/mL relative to verapamil. The format is functional, A2780 ADR. The gist of the method:
as §3

The nature of test [7]: Effect on calcein accumulation in human multidrug-resistant 2780AD cells at 2.5 ug/mL relative to control. The format is functional, A2780 ADR. The gist of the method:
as §3

The nature of test [8]: Effect on calcein accumulation in human multidrug-resistant 2780AD cells at 0.25 ug/mL relative to verapamil. The format is functional, A2780 ADR. The method, boiled down:
as §3

A short description of test [9]: Effect on calcein accumulation in human multidrug-resistant 2780AD cells at 25 ug/mL relative to verapamil. The format is functional, A2780 ADR. The method, boiled down: as §3

In brackets after ≈: the same amount, converted by molar mass.

For the molecule `COc1cc(C[C@H]2CO[C@H](c3cc(OC)c4c(c3)OCO4)[C@H]2CO)cc2c1OCO2`, the IC50 in the test with WI-38 VA13 was 99.1 µg/mL (≈ 238 µM); in the test with WI-38, 74.3 µg/mL (≈ 178 µM); in the test with HepG2, 72 µg/mL (≈ 173 µM).
In the same order, the values of `COc1cc([C@H]2OC[C@@H]3C(=O)OC[C@@H]32)cc(OC)c1OC` [ZHEPIRESINOL] are 50.7 µg/mL (≈ 172 µM), 57.7 µg/mL (≈ 196 µM) and 60.2 µg/mL (≈ 205 µM).
For the molecule `COc1cc([C@@H]2OC[C@@H]3[C@H]2CO[C@H]3c2cc(OC)c3c(c2)OCO3)cc(OC)c1O`, the IC50 is greater than 100 µg/mL in the test with WI-38 VA13, 96.6 µg/mL (≈ 232 µM) in the test with WI-38 and greater than 100 µg/mL in the test on HepG2.
Turning to `COc1cc([C@H]2OC[C@H]3[C@@H]2CO[C@@H]3c2ccc3c(c2)OCO3)cc(OC)c1O`, the half-maximal inhibitory concentration (IC50) with WI-38 VA13, with WI-38 and in the test on HepG2 was greater than 100 µg/mL throughout.
On to `COc1cc([C@@H]2c3c(cc4c(c3OC)OCO4)C[C@H](COC(C)=O)[C@@H]2COC(C)=O)cc(OC)c1O`, for which the IC50 with A549 [1] is 13.4 µM; with WI-38 VA13, 62.4 µg/mL (≈ 124 µM); in the test on WI-38, 41.3 µg/mL (≈ 82.2 µM); in the test with A549 [2] it was 107 µM; in the test with A549 [3], greater than 316 µM; in the test on HepG2, 74.4 µg/mL (≈ 148 µM).
With `COc1ccc(CCN(C)CCCC(C#N)(c2ccc(OC)c(OC)c2)C(C)C)cc1OC` (configuration not stated) [VERAPAMIL], the Activity in test [4] is reported as 145%; in test [5], 99%; in test [6], 100%; in [7], 114%; in [8], 100%; in [9] it was 100%.
On to `COc1cccc2c1C(=O)c1c(O)c3c(c(O)c1C2=O)C[C@@](O)(C(=O)CO)C[C@@H]3O[C@H]1C[C@H](N)[C@H](O)[C@H](C)O1` [DOXORUBICIN], for which the IC50 in the test on WI-38 VA13 amounted to 0.08 µg/mL (≈ 0.147 µM); with WI-38, 0.76 µg/mL (≈ 1.4 µM); in the test with HepG2, 0.48 µg/mL (≈ 0.883 µM).
As to `COc1cc([C@@H]2OC[C@@H]3[C@H]2CO[C@H]3c2cc(OC)c3c(c2)OCO3)cc(O)c1O`, the figures for the IC50 in the test with WI-38 VA13, in the test on WI-38 and in the test on HepG2 were 5.3 µg/mL (≈ 13.2 µM), 49.8 µg/mL (≈ 124 µM) and 13.2 µg/mL (≈ 32.8 µM), respectively. Further, the Activity was 169% in test [4]; 101% in [5]; 92% in test [6]; 105% in test [7]; 103% in test [8]; 117% in [9].
On to `COc1cc([C@H]2OC[C@@H]3C(c4cc(OC)c(O)c(OC)c4)OC[C@H]23)ccc1O` (some centres not stated) [MEDIORESINOL], for which the IC50 is greater than 100 µg/mL in the test on WI-38 VA13, 76.9 µg/mL (≈ 198 µM) with WI-38 and 84.7 µg/mL (≈ 218 µM) in the test on HepG2.
On to `CC(=O)O[C@H]1C(=O)[C@@]2(C)[C@H]([C@H](OC(=O)c3ccccc3)[C@]3(O)C[C@H](OC(=O)[C@H](O)[C@@H](NC(=O)c4ccccc4)c4ccccc4)C(C)=C1C3(C)C)[C@]1(OC(C)=O)CO[C@@H]1C[C@@H]2O` [PACLITAXEL], for which the IC50 is 0.01 µg/mL (≈ 0.0117 µM) with WI-38 VA13, 0.02 µg/mL (≈ 0.0234 µM) with WI-38 and 0.05 µg/mL (≈ 0.0586 µM) with HepG2.

Usually IC50 stands for the point on the concentration scale where inhibition reaches its midpoint.
